# Most compounds without a hit are left out; they make up all but 2.2% or so of the library.
# FLuc act counter – firefly luciferase counter-screen for stimulation assays | ATPlite luciferase biochemical, luminescence, 10 min; 0 = ATP-free wells, 1 = DMSO control | activation factor at 10 µM | 200,000 tested, under 10 active | AID 1027;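 active means luciferase activation factor, scaled between plate controls, of at least 2 with compound at 10 µM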
# Target sequence (P08659 whole entry, looked up): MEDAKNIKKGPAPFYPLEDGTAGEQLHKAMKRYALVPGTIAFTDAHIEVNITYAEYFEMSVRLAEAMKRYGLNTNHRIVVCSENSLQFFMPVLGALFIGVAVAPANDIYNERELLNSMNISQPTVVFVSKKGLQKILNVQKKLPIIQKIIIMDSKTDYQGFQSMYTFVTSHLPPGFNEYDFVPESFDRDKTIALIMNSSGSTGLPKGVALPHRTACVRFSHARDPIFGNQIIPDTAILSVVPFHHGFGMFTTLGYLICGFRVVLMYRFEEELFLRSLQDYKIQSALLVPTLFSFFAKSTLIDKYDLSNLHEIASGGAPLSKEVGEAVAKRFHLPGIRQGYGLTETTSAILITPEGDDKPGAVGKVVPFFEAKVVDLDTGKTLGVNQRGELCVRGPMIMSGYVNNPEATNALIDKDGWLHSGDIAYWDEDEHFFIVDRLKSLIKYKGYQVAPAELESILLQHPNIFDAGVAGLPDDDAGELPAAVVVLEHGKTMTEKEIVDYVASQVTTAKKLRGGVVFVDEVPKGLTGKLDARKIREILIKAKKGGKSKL
#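 Material: luciferase plus luciferin reagent, cell-free. Medium: PBS buffer for ATP. Also added: ATP substrate, dispensed from a 10.24 µM working solution in PBS. Doses: test compounds dosed from 2 mM stocks in 100% DMSO. Incubation: 10 min post-reagent at room temperature. Technique: light output (luminescence). Read-out basis: luminescence gain marking luciferase activators.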
# C8 TRAIL sens – caspase-8 TRAIL sensitization; hit rate 1% among 360,000; NB7+C8 cells + TRAIL, ATPlite viability luminescence; inhibition (viability loss, TRAIL sensitization), % at 10 µM;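 active means compounds causing at least 50% loss of cell viability in the single-dose screen, relative to plate controls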
# APP 5'UTR act – APP 5'UTR luciferase reporter activation. AID 1276. hit rate 1% among 190,000. SH-SY5Y APP 5'UTR luciferase reporter, luminescence; zero percent = DMSO vehicle wells. activation, % at 2 µM;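 active means activation above a set limit, based on mean plus 3 SD of controls, cut at about 140% in these data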
# NF-kB neuron act – compounds increasing NF-kB expression in human neuronal cells. NF-kB reporter expression; hits give high values. fold change at 12.5 µM. hit rate 1.6% among 190,000; in the data active means fold change above about 3.3
# PPC-1+TRAIL kill – compounds killing PPC-1 cancer cells with TRAIL present (potentiator screen, no TRAIL-free arm); PPC-1 cells + TRAIL, ATPLite viability luminescence; cell killing (% activity), % at 4 µM or 5 µM; hit rate 0.41% among 220,000;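 active means cell killing above 50% in the first pass at 4 µM, then a duplicate retest at 5 µM averaging 50% or more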;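 further: plate controls were cells with TRAIL plus DMSO for no effect and medium-only wells lacking cells for full effect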
# FLuc inh counter – inhibits firefly luciferase, flagging false hits in luciferase inhibition screens; ATPLite firefly luciferase biochemical luminescence, 10 min; inhibition, % at 10 µM; AID 1006; P08659; hit rate 1.5% among 200,000;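 active means inhibition above about 50% when tested at 10 µM, limit read from the data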
# An asterisk follows results filed as active; x = no result given.
SMILES,FLuc act counter,C8 TRAIL sens,APP 5'UTR act,NF-kB neuron act,PPC-1+TRAIL kill,FLuc inh counter
CCNC(=S)NNC(=O)c1cc(-c2ccccc2C)nc2ccccc12,1,5.3,-9.9,0.82,-0.7,1.6
Cc1ccccc1NC(=O)C1Cc2ccccc2C(=O)O1 (centres undefined),1,1.4,-1.1,3.32*,16.6,2.8
CC(C)(C)c1ccc(/C=C2\SC(=O)N(CCNC(=O)c3cccc(S(=O)(=O)N4CCOCC4)c3)C2=O)cc1,0.3,57.6*,135.1*,0.72,15.1,68.7*
CC1=C(C(=O)N(C(C)C)C(C)C)CC(CC(=O)NCc2cccc3ccccc23)C(=O)N1CCC1=CCCCC1 (centres undefined),x,15.4,x,x,x,x
CN(C(=O)OC(C)(C)C)c1ccc(-c2nc3ccccc3s2)cc1,x,89.2*,x,x,x,x
CCCOc1ccc(CSc2nc3ccccc3[nH]2)cc1,0.4,53.2*,124.8,3.45*,26.8,63.8*
COc1ccc(/C=N/Nc2cc(C)nc(-n3nc(C)cc3C)n2)c(OC)c1,1,54.5*,-8.4,0.34,23.6,-3.7
Cc1ccc(OCCSCc2nnc(NC(=O)Nc3cccc(Cl)c3)s2)cc1,1.1,52.5*,0.8,0.96,32.1,-8.1
Cc1c(C(=O)NCC2CCCO2)oc2ccc3c(c12)C(=O)CC(C)(C)O3 (centres undefined),0.3,40.6,156.5*,3.44*,37.6,67.0*
CC(C)(C)c1ccc(C(=O)Nc2cccc([N+](=O)[O-])c2)cc1,0.3,54.5*,136.8*,7.6*,38.7,72.3*
CCCCNC(=O)c1c(N)[nH]c(C(=O)c2ccccc2)c1-c1ccc(Cl)cc1,x,-16.0,x,x,x,x
O=C1CCCC2=C1C(c1ccc(O)cc1)c1c(ccc3ccccc13)N2 (centres undefined),1,-8.3,202.5*,0.89,8.6,0.8
CC(=O)c1c(C)[nH]c(C(=O)COC(=O)CCCOc2ccccc2)c1C,1.1,-9.6,-0.3,1.08,0.9,-6.6
O=c1c(Br)c(N2CCCC2)cnn1-c1ccccc1,0.7,6.5,93.2,2.71,27.1,27.5
COCCN1C(=O)CN(S(C)(=O)=O)CC1(C)C(=O)Nc1c(C)cccc1C (centres undefined),x,6.3,x,x,x,x
O=C(Nc1ccc2ccccc2n1)c1ccccc1,x,37.9,x,x,x,x
COCCNc1nc(NCc2cc(-c3ccc(OC)cc3)no2)c2sccc2n1,x,10.1,x,x,x,x
Oc1ccc(C=NNc2ccccn2)c(O)c1,x,39.2,x,x,x,x
O=C(O/N=C/c1ccc2c(c1)OCO2)c1ccc([N+](=O)[O-])cc1,1,-2.1,5.8,1.17,27.4,-4.5
N=c1oc2cc(O)ccc2cc1C(=O)Nc1nc2ccccc2s1,0.3,-2.4,178.5*,1.63,-8.7,74.8*
CCOC(=O)c1c(C)[nH]c(C(=O)COC(=O)CCSc2ccccc2)c1C,1,-4.8,38.6,1.17,13.1,-2.9
C=CCOC(=O)c1[nH]c2c(c1C)C(=O)CC(c1ccco1)C2 (centres undefined),1,x,-96.5,4.68*,6.8,-3.5
O=C(N/N=C/c1ccccc1)c1ccc2c(c1)OCO2,x,56.2*,x,x,x,x
Cc1cc(Nc2ccc(C)c(C)c2)c2ccccc2n1,x,5.9,x,x,x,x
Cc1ccsc1/C=N/Nc1nc2ccccc2[nH]1,0.3,6.7,145.3*,5.32*,0.9,74.4*
SMILES,FLuc act counter,C8 TRAIL sens,APP 5'UTR act,NF-kB neuron act,PPC-1+TRAIL kill,FLuc inh counter
COc1ccc(NC(=O)c2noc3c2CCCCC3)cc1,0.8,-8.1,166.0*,6.73*,12.2,24.4
O=C(c1ccc(Br)o1)N1CCN(c2ccc3nnc(-c4ccccc4)n3n2)CC1,1,12.8,16.1,0.32,9.3,-3.2
COc1ccc2c(c1OC)C(=O)N1c3ccccc3COC21 (centres undefined),0.3,47.4,81.9,4.4*,24.6,72.0*
COC(=O)c1cccc(CC2(C)C(=O)Nc3cc(-c4ccccc4Cl)ccc32)c1 (centres undefined),x,5.8,x,x,x,x
CCc1ccc(Nc2n[n+](-c3ccccc3)c(-c3ccc(N(CC)CC)cc3)s2)cc1,x,52.6*,x,x,x,x
CCOc1ccc(/C=C/C(=O)Oc2ccc(OC)cc2)cc1,x,4.7,x,x,x,x
CCN(Cc1ccccc1)c1ccc(N=Nc2nn(C)c(C)c2[N+](=O)[O-])cc1,1,-0.8,27.1,1.41,9.6,3.0
O=C(Nc1ccc(N2CCCC(O)C2)cc1)c1snc2c(=O)[nH]cnc12 (centres undefined),0.3,48.5,x,1.3,46.8,65.5*
COc1ccc(C(=O)/C=C/Nc2cccc(C)n2)cc1OC,0.6,8.4,36.2,4.12*,16.9,41.0
CCN1CCN(Cc2ccc(NC(=O)c3ccc(C)c(NC(=O)c4ccc5n[nH]nc5c4)c3)cc2C(F)(F)F)CC1,x,-9.6,x,x,-2.5,x
Cn1c(NC(=O)c2cc(-c3ccc4c(c3)OCO4)nc3ccccc23)cc(=O)n(C)c1=O,0.3,38.1,26.6,1.74,41.1,71.6*
CCCc1ccc(-c2cc(C(=O)NN3CCOCC3)c3ccccc3n2)cc1,0.4,43.8,39.3,1.19,29.2,58.9*
CC(=O)Nc1ccc(C(=O)N2CCCC(c3cc(C(=O)NCc4ccc(F)cc4)no3)C2)cc1 (centres undefined),x,2.6,x,x,x,x
CCn1c(C)nc2cc(C(=O)N/N=C/c3ccccc3C)ccc21,0.5,23.7,95.6,3.91*,7.7,53.3*
CC1(C(=O)NS(=O)(=O)c2cccc(F)c2)CCN1C(=O)CCc1ccccc1 (centres undefined),x,-18.8,x,x,x,x
O=C(CCS(=O)(=O)c1ccc(Br)cc1)Nc1ccccn1,1.1,-1.1,13.6,1.14,65.5*,-7.1
Cc1ccc(-n2nnc(-c3cccnc3Cl)n2)cc1,0.3,61.1*,203.8*,8.58*,39.9,72.3*
Cc1ccc(OC(=O)COc2ccccc2)c(-n2nc3ccccc3n2)c1,1,6.0,59.9,4.78*,21.7,-0.4
CC(CC(c1ccccc1)N1CCc2ccccc2C1)=NO (centres undefined),x,4.7,x,x,x,x
COc1ccc(Nc2n[nH]c(C)c2[N+](=O)[O-])cc1,0.9,-8.3,35.4,4.78*,18.6,9.1
CCCCNC(=O)c1nc(C2CCN(S(=O)(=O)c3ccc(S(C)(=O)=O)cc3)CC2)oc1-c1ccccc1,x,0.5,x,x,x,x
OC(c1cccnc1)c1nc(/C=C/c2ccc(C(F)(F)F)cc2)cs1 (centres undefined),x,12.1,x,x,x,x
O=C(Nc1cccc(Cl)c1)c1ccc2c(c1)OCCO2,x,59.0*,x,x,x,x
O=c1c(Br)c(Br)cnn1-c1ccccc1,1,96.7*,-95.5,0.23,33.4,-4.2
CCCOc1ccc(/C=N/NC(=S)Nc2ccccc2[N+](=O)[O-])c(O)c1,0.9,x,-46.5,0.64,37.5,9.1
COc1cc(SC)ccc1C(=O)Nc1ccc(OCC(=O)N2CCOCC2)cc1,x,85.8*,x,x,x,x
O=C(Nc1cccc2ccccc12)c1ccc([N+](=O)[O-])s1,1.1,7.8,-25.1,3.8*,2.7,-5.1
O=C(Nc1cccc([N+](=O)[O-])c1)c1ccncc1,1,-2.6,14.7,0.94,22.8,-4.8
CC(C)S(=O)(=O)NC(=O)C1(C)CCN1C(=O)Cc1ccccc1 (centres undefined),x,5.3,x,x,x,x
